The values below come from the RNAGym collection of RNA variant scans (doi:10.1038/s41586-018-0170-7).

The labels stand for the following.
B1: tRNA (parent)
chain: GUUCCGUUGGCGUAAUGGUAACGCGUCUCCCUCCUAAGGAGAAGACUGCGGGUUCGAGUCCCGUACGGAACG

In this series the parent is B1. Nature of the series: yeast fitness, log relative to wild type (ln ratio); higher = fitter; tRNA-Arg(CCU), competitive growth, 37 C, 1 M NaCl. The essentials:
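Genotype fitness is expressed as the natural log of its generations over those of the wild type. Each pool of the tRNA-Arg(CCU) variant library, carried on a HIS3 centromeric plasmid in BY4742 lacking the chromosomal gene, came from one of two independent transformations and grew 4 generations in SC-HIS at 30 °C before ~6.5 generations (~26.5 h) in SC-HIS 1M NaCl at 37 °C. Generation numbers used OD-scaled log2 output/input frequencies from 125 bp paired-end Illumina sequencing, combined across replicates by inverse-variance weighting.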
As for AUUCCGUUGGCGUAAUGGUAACGCGUCUCCCUCCUAAGGAGAAGACUGCGGGUUCGAGUCCCGUAUGGAUUG, the “yeast fitness (ln)” value is -0.212.
Under AUUCCGUUGGCGUAAUGGUAACGCGUCUCCCUCCUAAGGAGAAGAUUGCGGGUUCGAGUCCCGUAUGGGACG stands -0.202; under AUUCCAUUGGCGUAAUGGUAACGCGUCUCCCUCCUAAGGAGAAGACUGCGGGUUCGAGUCCCGUACGGAACG, -0.0503.
Under AUUCCGUUGGCGUAAUGGUAACGCGUCUCCCUCCUAAGGAGAAGACUGCGGGUUCGAGUCCCGUAAGGGGUG stands -0.158; under AUUCCGUUGGCGUAAUGGUAACGCGUCUCCCUCCUAAGGAGAAGAUUGCGGGUUCGAGUCCCGUAAGGAUUG, -0.171; under AUUCCGUUGGCGUAAUGGUAACGCGUCUCCCUCCUAAGGAGAAGAUUGCGGGUUCGAGUCCCGUAAGGAGUG, -0.11.
Under AUUCCGUUGGCGUAAUGGUAACGCGUCUCCCUCCUAAGGAGAAGAUUGCGGGUUCGAGUCCCGUACGGGACG stands -0.238; under AUUCCGUUGGCGUAAUGGUAACGCGUCUCCCUCCUAAGGAGAAGACUGCGGGUUCGAGUCCCGUAAGGAUUG, -0.144; under AUUCCGUUGGCGUAAUGGUAACGCGUCUCCCUCCUAAGGAGAAGACUGCGGGUUCGAGUCCCGUACGGAAUG, -0.0163.
Take AUUCCGUUGGCGUAAUGGUAACGCGUCUCCCUCCUAAGGAGAAGAUUGCGGGUUCGAGUCCCGUACGGAUCG: the “yeast fitness (ln)” value was -0.0349.
Consider AUUCCGUUGGCGUAAUGGUAACGCGUCUCCCUCCUAAGGAGAAGAUUGCGGGUUCGAGUCCCGUACGGAGCG, for which the “yeast fitness (ln)” value is -0.226.
The value for AUUCCGUUGGCGUAAUGGUAACGCGUUUCCCUCCUAAGGAGAAGACUGCGGGUUCGAGUCCCGUAUGGAGUG was -0.225; that for AUUCCGUUGGCGUAAUGGUAACGCGUCUCCCUCCUAAGGAGAAGAUUGCGGGUUCGAGUCCCGUACGGGGUG was -0.0298.
Under AUUCCGUUGGCGUAAUGGUAACGCGUCUCCCUCCUAAGGAGAAGAUUGCGGGUUCGAGUCCCGUACGGAACG stands -0.0224; under AUUCCGUUGGCGUAAUGGUAACGCGUCUCCCUCCUAAGGAGAAGAUUGCGGGUUCGAGUCCCGUAAGGAUCG, -0.0792.
The value for AUUCCGUUGGCGUAAUGGUAACGCGUCUCCCUCCUAAGGAGAAGAUUGCGGGUUCGAGUCCCGUAAGGAGCG was -0.0981; that for AUUCCGUUGGCGUAAUGGUAACGCGUCUCCCUCCUAAGGAGAAGAUUGCGGGUUCGAGUCCCGUAUGGAUUG was -0.214; that for AUUCCGUUGGCGUAAUGGUAACGCGUCUCCCUCCUAAGGAGAAGACUGCGGGUUCGAGUCCCGUAAGGAGUG was -0.0638.
For AUUCCGUUGGCGUAAUGGUAACGCGUUUCCCUCCUAAGGAGAAGACUGCGGGUUCGAGUCCCGUAAGGAAUG, the “yeast fitness (ln)” value is -0.159.
The value for AUUCCGUUGGCGUAAUGGUAACGCGUCUCCCUCCUAAGGAGAAGAUUGCGGGUUCGAGUCCCGUAUGGGAUG was -0.763; that for AUUCCGUUGGCGUAAUGGUAACGCGUUUCCCUCCUAAGGAGAAGACUGCGGGUUCGAGUCCCGUAAGGAUUG was -0.243.
As to AUUCCGUUGGCGUAAUGGUAACGCGUCUCCCUCCUAAGGAGAAGACUGCGGGUUCGAGUCCCGUAUGGAACG, the “yeast fitness (ln)” value was -0.0546.
Under AUUCCGUUGGCGUAAUGGUAACGCGUCUCCCUCCUAAGGAGAAGACUGCGGGUUCGAGUCCCGUAAGGAACG stands 0.0139; under AUUCCGUUGGCGUAAUGGUAACGCGUCUCCCUCCUAAGGAGAAGACUGCGGGUUCGAGUCCCGUAUGGAUCG, -0.105.
The value for AUUCCGUUGGCGUAAUGGUAACGCGUCUCCCUCCUAAGGAGAAGACUGCGGGUUCGAGUCCCGUAUGGAGCG was -0.107.
The value for AUUCCGUUGGCGUAAUGGUAACGCGUUUCCCUCCUAAGGAGAAGACUGCGGGUUCGAGUCCCGUACGGAAUG was -0.0389; that for AUUCCGUUGGCGUAAUGGUAACGCGUUUCCCUCCUAAGGAGAAGACUGCGGGUUCGAGUCCCGUAUGGAAUG was -0.322; that for AUUCCGUUGGCGUAAUGGUAACGCGUCUCCCUCCUAAGGAGAAGAUUGCGGGUUCGAGUCCCGUAUGGAGUG was -0.493.
As to AUUCCGUUGGCGUAAUGGUAACGCGUCUCCCUCCUAAGGAGAAGAUUGCGGGUUCGAGUCCCGUAAGGGGCG, the “yeast fitness (ln)” value is -0.183.
Under AUUCCGUUGGCGUAAUGGUAACGCGUCUCCCUCCUAAGGAGAAGAUUGCGGGUUCGAGUCCCGUAAGGGUCG stands -0.0801.
Consider AUUCCGUUGGCGUAAUGGUAACGCGUCUCCCUCCUAAGGAGAAGAUUGCGGGUUCGAGUCCCGUAUGGGUCG, for which the “yeast fitness (ln)” value is -0.162.
The value for AUUCCGUUGGCGUAAUGGUAACGCGUCUCCCUCCUAAGGAGAAGAUUGCGGGUUCGAGUCCCGUAUGGGGCG was -0.134.
For the variant AUUCCGUUGGCGUAAUGGUAACGCGUUUCCCUCCUAAGGAGAAGACUGCGGGUUCGAGUCCCGUAUGGAACG, the “yeast fitness (ln)” value was -0.206.
The value for AUUCCGUUGGCGUAAUGGUAACGCGUCUCCCUCCUAAGGAGAAGAUUGCGGGUUCGAGUCCCGUAAGGAACG was 0.0129; that for AUUCCGUUGGCGUAAUGGUAACGCGUCUCCCUCCUAAGGAGAAGAUUGCGGGUUCGAGUCCCGUAUGGAACG was -0.118; that for AUUCCGUUGGCGUAAUGGUAACGCGUUUCCCUCCUAAGGAGAAGACUGCGGGUUCGAGUCCCGUAUGGGGUG was -0.361.
For the variant AUUCCGUUGGCGUAAUGGUAACGCGUCUCCCUCCUAAGGAGAAGACUGCGGGUUCGAGUCCCGUAUGGGGUG, the “yeast fitness (ln)” value was -0.217.
The value for AUUCCGUUGGCGUAAUGGUAACGCGUCUCCCUCCUAAGGAGAAGAUUGCGGGUUCGAGUCCCGUACGGGAUG was -0.00219; that for AUUCCGUUGGCGUAAUGGUAACGCGUCUCCCUCCUAAGGAGAAGAUUGCGGGUUCGAGUCCCGUAAGGGGUG was -0.178.
The value for AUUCCGUUGGCGUAAUGGUAACGCGUCUCCCUCCUAAGGAGAAGAUUGCGGGUUCGAGUCCCGUACGGAGUG was -0.0168.
Under AUUCCGUUGGCGUAAUGGUAACGCGUCUCCCUCCUAAGGAGAAGAUUGCGGGUUCGAGUCCCGUACGGGUUG stands -0.359; under AUUCCGUUGGCGUAAUGGUAACGCGUCUCCCUCCUAAGGAGAAGACUGCGGGUUCGAGUCCCGUAUGGGGCG, -0.176; under AUUCCGUUGGCGUAAUGGUAACGCGUCUCCCUCCUAAGGAGAAGACUGCGGGUUCGAGUCCCGUAUGGGUCG, -0.174.
Regarding AUUCCGUUGGCGUAAUGGUAACGCGUCUCCCUCCUAAGGAGAAGACUGCGGGUUCGAGUCCCGUAUGGAGUG, the “yeast fitness (ln)” value is -0.287.
The value for AUUCCGUUGGCGUAAUGGUAACGCGUUUCCCUCCUAAGGAGAAGACUGCGGGUUCGAGUCCCGUAUGGGUUG was -0.364.
Under AUUCCGUUGGCGUAAUGGUAACGCGUCUCCCUCCUAAGGAGAAGACUGCGGGUUCGAGUCCCGUAUGGGUUG stands -0.364; under AUUCCGUUGGCGUAAUGGUAACGCGUUUCCCUCCUAAGGAGAAGACUGCGGGUUCGAGUCCCGUAUGGGAUG, -0.285; under AUUCCAUUGGCGUAAUGGUAACGCGUCUCCCUCCUAAGGAGACGACUGCGGGUUCGAGUCCCGUACGGAACG, -0.204.
Turning to AUUCCGUUGGCGUAAUGGUAACGCGUCUCCCUCCUAAGGAGAAGAUUGCGGGUUCGAGUCCCGUAUGGGGUG, the “yeast fitness (ln)” value is -0.158.
Under AUUCCGUUGGCGUAAUGGUAACGCGUUUCCCUCCUAAGGAGAAGACUGCGGGUUCGAGUCCCGUAAGGAGUG stands -0.346; under AUUCCGUUGGCGUAAUGGUAACGCGUUUCCCUCCUAAGGAGAAGACUGCGGGUUCGAGUCCCGUAUGGGGCG, -0.211.
The value for AUUCCGUUGGCGUAAUGGUAACGCGUUUCCCUCCUAAGGAGAAGACUGCGGGUUCGAGUCCCGUAUGGGUCG was -0.295; that for AUUCCGUUGGCGUAAUGGUAACGCGUUUCCCUCCUAAGGAGAAGACUGCGGGUUCGAGUCCCGUAUGGAGCG was -0.176; that for AUUCCGUUGGCGUAAUGGUAACGCGUUUCCCUCCUAAGGAGAAGACUGCGGGUUCGAGUCCCGUAUGGAUCG was -0.152.
Under AUUCCGUUGGCGUAAUGGUAACGCGUCUCCCUCCUAAGGAGAAGACUGCGGGUUCGAGUCCCGUAAGGAGCG stands -0.0993; under AUUCCGUUGGCGUAAUGGUAACGCGUCUCCCUCCUAAGGAGAAGACUGCGGGUUCGAGUCCCGUAAGGAUCG, -0.0714.
Take AUUCCAUUGGCGUAAUGGUAACGCGUCUCCCUCCUAAGGAGACGACUGCGGGUUCGAGUCCCGUACGGGGUG: the “yeast fitness (ln)” value is -0.248.
Under AUUCCGUUGGCGUAAUGGUAACGCGUCUCCCUCCUAAGGAGAAGAUUGCGGGUUCGAGUCCCGUACGGAUUG stands -0.0276; under AUUCCGUUGGCGUAAUGGUAACGCGUCUCCCUCCUAAGGAGAAGACUGCGGGUUCGAGUCCCGUAAGGAAUG, -0.113.
Under AUUCCGUUGGCGUAAUGGUAACGCGUUUCCCUCCUAAGGAGAAGACUGCGGGUUCGAGUCCCGUAUGGAUUG stands -0.342; under AUUCCGUUGGCGUAAUGGUAACGCGUCUCCCUCCUAAGGAGAAGAUUGCGGGUUCGAGUCCCGUAUGGAGCG, -0.104; under AUUCCGUUGGCGUAAUGGUAACGCGUCUCCCUCCUAAGGAGAAGAUUGCGGGUUCGAGUCCCGUAUGGAUCG, -0.201.
Under AUUCCGUUGGCGUAAUGGUAACGCGUCUCCCUCCUAAGGAGAAGAUUGCGGGUUCGAGUCCCGUAUGGGUUG stands -0.353; under AUUCCGUUGGCGUAAUGGUAACGCGUUUCCCUCCUAAGGAGAAGACUGCGGGUUCGAGUCCCGUAAGGAUCG, -0.132; under AUUCCGUUGGCGUAAUGGUAACGCGUUUCCCUCCUAAGGAGAAGACUGCGGGUUCGAGUCCCGUAAGGAGCG, -0.212.
With AUUCCGUUGGCGUAAUGGUAACGCGUCUCCCUCCUAAGGAGAAGAUUGCGGGUUCGAGUCCCGUAUGGAAUG, the “yeast fitness (ln)” value was -0.0203.
The value for AUUCCAUUGGCGUAAUGGUAACGCGUCUCCCUCCUAAGGAGACGACUGCGGGUUCGAGUCCCGUACGGGGCG was -0.301; that for AUUCCAUUGGCGUAAUGGUAACGCGUCUCCCUCCUAAGGAGACGACUGCGGGUUCGAGUCCCGUACGGGUCG was -0.224.
With AUUCCGUUGGCGUAAUGGUAACGCGUCUCCCUCCUAAGGAGAAGACUGCGGGUUCGAGUCCCGUAUGGGAUG, the “yeast fitness (ln)” value was -0.515.
The value for AUUCCGUUGGCGUAAUGGUAACGCGUCUCCCUCCUAAGGAGAAGAUUGCGGGUUCGAGUCCCGUAAGGGUUG was -0.331; that for AUUCCGUUGGCGUAAUGGUAACGCGUCUCCCUCCUAAGGAGAAGAUUGCGGGUUCGAGUCCCGUACGGAAUG was -0.01; that for AUUCCGUUGGCGUAAUGGUAACGCGUCUCCCUCCUAAGGAGAAGACUGCGGGUUCGAGUCCCGUAUGGAAUG was -0.105.
The value for AUUCCGUUGGCGUAAUGGUAACGCGUCUCCCUCCUAAGGAGAAGAUUGCGGGUUCGAGUCCCGUACGGGUCG was -0.0206; that for AUUCCGUUGGCGUAAUGGUAACGCGUCUCCCUCCUAAGGAGAAGAUUGCGGGUUCGAGUCCCGUACGGGGCG was -0.127.
The value for AUUCCGUUGGCGUAAUGGUAACGCGUCUCCCUCCUAAGGAGAAGAUUGCGGGUUCGAGUCCCGUAAGGAAUG was -0.243.
